Results as given in ChEMBL document CHEMBL2321858, “1,2,3,4,6-Penta-O-galloyl-β-D-glucopyranose inhibits angiogenesis via inhibition of capillary morphogenesis gene 2” (J Med Chem, 2013).
The source made the active and inactive calls. The calls are words filed in the database; no cut-off is given here.

Tests used:
Anthrax toxin receptor 2 = Anthrax toxin receptor 2 (Homo sapiens, UniProt P58335, C175A/R40C); assay: Inhibition of CMG2 (40 to 217) C175A and R40C double mutant (unknown origin) interaction to full length PA E733C mutant expressed in Escherichia coli by FRET assay
[1] = Cmax in C57BL/6J mouse at 20 mg/kg, ip after 6 to 24 hrs; format: ADME, organism-based; parameters: dose 20 mg/kg, route intraperitoneal; settings: in vivo
Mus musculus [2] = assay: Toxicity in C57BL/6J mouse assessed as behavioral abnormalities at 20 mg/kg, po or 10 mg/kg, ip measured on day 5; format: organism-based; settings: in vivo
Mus musculus [3] = assay: Toxicity in C57BL/6J mouse assessed as hunched posture at 20 mg/kg, po or 10 mg/kg, ip measured on day 5; format: organism-based; settings: in vivo
Mus musculus [4] = assay: Toxicity in C57BL/6J mouse assessed as weight loss at 20 mg/kg, po or 10 mg/kg, ip measured on day 5; format: organism-based; settings: in vivo
Mus musculus [5] = assay: Antiangiogenic activity in C57BL/6J mouse assessed as bFGF-induced angiogenesis at 20 mg/kg, po or 10 mg/kg, ip measured on day 5 by corneal micropocket assay; format: functional, organism-based; settings: Cornea
Method in brief: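 bFGF pellet (80 ng) implanted in cornea; groups of five mice dosed daily from implantation day, either 20 mg/kg by oral gavage in 5% ethanol or 10 mg/kg/day IP in 2.5% DMSO/5% Cremaphor EL/5% Tween-80/7.5% N-methyl-2-pyrrolidone/0.9% NaCl; vehicle-only controls. Vascular response area measured by slit lamp on postoperative day 5, typically 10 eyes per group.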

[6] = Cytotoxicity against HMVEC at 1 to 30 uM after 24 to 72 hrs by fluorescence assay; settings: human
Method in brief: (§1)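 HMVEC-d (EGM-2, before passage 7) seeded at 2000 cells/well, medium swapped after attachment for EGM-2 ± compound; grown 1 or 3 days, then quantified by Cyquant fluorescence. Fold-proliferation = experimental readout / day-0 ethanol-fixed wells; normalized to untreated wells. Four independent experiments, n=4 wells each; t-test with Bonferroni correction.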

[7] = Cytostatic toxicity against HMVEC at 1 to 30 uM after 24 to 72 hrs by fluorescence assay; settings: human; method in brief: as §1
[8] = Antiangiogenic activity in HMVEC assessed as inhibition of endothelial cell migration after 4 hrs by stereomicroscopic analysis; format: functional, cell-based; settings: Homo sapiens
Method in brief: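 HMVEC-d (EGM-2, used before passage 7) resuspended in EBM with 0.1% BSA, 20,000 cells on fibronectin-coated 8.0 μm-pore polycarbonate transwells; migration toward full (5%) serum media ± compound for 4 h. Non-migrated cells swabbed off, membranes fixed and Diff-Quick stained. Data normalized to untreated control; two independent experiments, n=3 each; IC50 from binding isotherm fit.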

Chain of Anthrax toxin receptor 2 (P58335 34-489 R40C/C175A limits assumed): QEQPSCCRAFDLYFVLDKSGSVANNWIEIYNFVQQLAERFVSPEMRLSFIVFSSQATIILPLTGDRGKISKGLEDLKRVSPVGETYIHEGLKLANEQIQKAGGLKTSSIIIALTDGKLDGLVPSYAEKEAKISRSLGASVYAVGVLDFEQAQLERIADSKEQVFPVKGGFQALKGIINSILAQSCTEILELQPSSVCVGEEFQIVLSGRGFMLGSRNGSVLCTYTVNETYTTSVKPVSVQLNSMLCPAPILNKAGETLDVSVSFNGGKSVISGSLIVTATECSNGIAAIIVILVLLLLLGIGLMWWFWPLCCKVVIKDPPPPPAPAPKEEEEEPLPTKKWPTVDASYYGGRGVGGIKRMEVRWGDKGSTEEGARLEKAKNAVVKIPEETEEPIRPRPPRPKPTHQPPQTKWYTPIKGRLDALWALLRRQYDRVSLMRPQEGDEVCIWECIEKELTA

| Structure (SMILES) | IC50 (Anthrax toxin receptor 2) [µM] | further results |
| --- | --- | --- |
| O=C(O)/C=C/c1ccc(O)c(O)c1 [CAFFEIC ACID] | > 300 |  |
| COc1cc(/C=C/C(=O)CC(=O)/C=C/c2ccc(O)c(OC)c2)ccc1O [CURCUMIN] | > 300 |  |
| Oc1cc(O)c2c(c1)O[C@H](c1ccc(O)c(O)c1)[C@H](O)C2 [(-)-EPICATECHIN] | > 300 |  |
| Oc1cc(O)c2c(c1)O[C@H](c1cc(O)c(O)c(O)c1)[C@H](O)C2 [EPIGALLOCATECHIN] | > 300 |  |
| O=C(O)c1cc(O)c(O)c(O)c1 [GALLIC ACID] | > 300 |  |
| COC(=O)c1ccc(O)c(O)c1 [METHYL PROTOCATECHUATE] | > 300 |  |
| COc1cc(C(=O)O)ccc1O [VANILLIC ACID] | > 300 |  |
| O=C(OC[C@H]1O[C@@H](OC(=O)c2cc(O)c(O)c(OC(=O)c3cc(O)c(O)c(O)c3)c2)[C@H](OC(=O)c2cc(O)c(O)c(OC(=O)c3cc(O)c(O)c(O)c3)c2)[C@@H](OC(=O)c2cc(O)c(O)c(OC(=O)c3cc(O)c(O)c(O)c3)c2)[C@@H]1OC(=O)c1cc(O)c(O)c(OC(=O)c2cc(O)c(O)c(O)c2)c1)c1cc(O)c(O)c(OC(=O)c2cc(O)c(O)c(O)c2)c1 [TANNIC ACID] | > 300 |  |
| O=C(O)c1ccc(O)c(O)c1 [PROTOCATECHUIC ACID] | > 300 |  |
| O=c1c(O)c(-c2cc(O)c(O)c(O)c2)oc2cc(O)cc(O)c12 [MYRICETIN] | > 300 |  |
| O=C(OC[C@H]1O[C@@H](OC(=O)c2cc(O)c(O)c(O)c2)[C@H](OC(=O)c2cc(O)c(O)c(O)c2)[C@@H](OC(=O)c2cc(O)c(O)c(O)c2)[C@@H]1OC(=O)c1cc(O)c(O)c(O)c1)c1cc(O)c(O)c(O)c1 [PENTAGALLOYL GLUCOSE] | 0.3 | Cmax [1]: < 1000 nM; Activity (Mus musculus [2]): Non-toxic; Activity (Mus musculus [3]): Non-toxic; Activity (Mus musculus [4]): Non-toxic; inhibition (Mus musculus [5]): Active; Activity [6]: Non-toxic; Activity [7]: Non-toxic; IC50 [8]: 0.82 µM |
| NCCc1ccc(O)c(O)c1 [DOPAMINE] | > 300 |  |
| COC(=O)c1cc(O)c(O)c(O)c1 [GALLIC ACID METHYL ESTER] | > 300 |  |
| CCCOC(=O)c1cc(O)c(O)c(O)c1 [PROPYL GALLATE] | > 300 |  |
| O=C(O)CCc1ccc(O)c(O)c1 [DIHYDROCAFFEIC ACID] | > 300 |  |
| O=c1c(O)c(-c2ccc(O)c(O)c2)oc2cc(O)cc(O)c12 [QUERCETIN] | > 300 |  |
